ChEMBL document CHEMBL1144042, “Cytotoxic simplified tubulysin analogues” (J Med Chem, 2008)

How the values were obtained:
1A9 = assay: Cytotoxicity against human 1A9 cells; format: functional, cell-based
[1] = Inhibition of rat brain tubulin polymerization
Procedure, shortened: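 Rat brain tubulin (10 µM) mixed on ice with test compound at 0.5, 1, 2 and 4 µM in 0.8 M sodium glutamate, pH 6.6, with 0.4 mM GTP. Samples then warmed to 33 °C. Polymerization followed over time as optical density at 350 nm. IC50 taken from the concentration series.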

[2] = Anticancer activity against multidrug-resistant human KBV1 cells; format: functional, cell-based; conditions: KB-V1
HCT-15 = assay: Anticancer activity against multidrug-resistant human HCT15 cells; format: functional

| Structure (SMILES) | IC50 (1A9) [nM] | other results |
| --- | --- | --- |
| CC[C@@H](C)[C@H](NC(=O)[C@H]1CCCCN1)C(=O)N[C@H](CC(=O)c1nc(C(=O)N[C@@H](Cc2ccccc2)C[C@H](C)C(=O)O)cs1)C(C)C | 23000 |  |
| CCC(C)[C@H](NC(=O)[C@H]1CCCCN1C)C(=O)N[C@H](CC(=O)c1nc(C(=O)N[C@@H](Cc2ccccc2)C[C@H](C)C(=O)O)cs1)C(C)C (single isomer, unassigned) | 200 | IC50 [1]: 1800 nM |
| CC[C@@H](C)[C@H](NC(=O)[C@@H]1CCCCN1)C(=O)N[C@H](CC(=O)c1nc(C(=O)N[C@@H](Cc2ccccc2)C[C@H](C)C(=O)O)cs1)C(C)C | 24000 |  |
| CCC(C)[C@H](NC(=O)[C@H]1CCCN1C)C(=O)N[C@H](CC(=O)c1nc(C(=O)N[C@@H](Cc2ccccc2)C[C@H](C)C(=O)O)cs1)C(C)C (single isomer, unassigned) | 800 | IC50 [1]: 1000 nM |
| CN[C@H](C(=O)N[C@H](C(=O)N(C)[C@H](/C=C(\C)C(=O)O)C(C)C)C(C)(C)C)C(C)(C)c1ccccc1 [TALTOBULIN] | 0.03 | IC50 [1]: 1000 nM |
| CCC(C)[C@H](NC(=O)[C@@H]1CCCN1C)C(=O)N[C@H](CC(=O)c1nc(C(=O)N[C@@H](Cc2ccccc2)C[C@H](C)C(=O)O)cs1)C(C)C (single isomer, unassigned) | 18000 |  |
| CCC(C)[C@H](NC(=O)[C@H]1CCCCN1C)C(=O)N(COC(=O)CC(C)C)[C@H](C[C@@H](OC(C)=O)c1nc(C(=O)N[C@@H](Cc2ccccc2)C[C@H](C)C(=O)O)cs1)C(C)C (single isomer, unassigned) [TUBULYSIN D] |  | IC50 [2]: 0.31 nM |
| COc1cc([C@@H]2c3cc4c(cc3[C@H](O)[C@H]3COC(=O)[C@H]23)OCO4)cc(OC)c1OC [PODOFILOX] | 3 |  |
| CCC(C)[C@H](NC(=O)[C@H]1CCCN1)C(=O)N[C@H](CC(=O)c1nc(C(=O)N[C@@H](Cc2ccccc2)C[C@H](C)C(=O)O)cs1)C(C)C (single isomer, unassigned) | > 33000 |  |
| CCC(C)[C@H](NC(=O)[C@@H]1CCCCN1C)C(=O)N[C@H](CC(=O)c1nc(C(=O)N[C@@H](Cc2ccccc2)C[C@H](C)C(=O)O)cs1)C(C)C (single isomer, unassigned) | 25000 |  |
| CC[C@@H](C)[C@H](NC(=O)[C@H]1CCCCN1C)C(=O)N(COC(=O)CC(C)C)[C@H](C[C@@H](OC(C)=O)c1nc(C(=O)N[C@@H](Cc2ccc(O)cc2)C[C@H](C)C(=O)O)cs1)C(C)C [TUBULYSIN A] |  | GI50 (HCT-15): 0.12 nM |
| CCC(C)[C@H](NC(=O)[C@@H]1CCCN1)C(=O)N[C@H](CC(=O)c1nc(C(=O)N[C@@H](Cc2ccccc2)C[C@H](C)C(=O)O)cs1)C(C)C (single isomer, unassigned) | > 33000 |  |
